{"source": "paper PMC4720131", "about": "(ACS Chemical Biology, 2015)", "system": "HIV-1 Gag-Pol/Gag (frameshifting)", "experiment": "Western blot of virion proteins, ratio p160 to p24+p55", "type": "cell-based", "details": "protease inhibitor control", "in_short": "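Virions came from HEK293T producer cells transfected with an NL4-3 proviral vector (nef replaced by GFP, env deleted) plus VSV-G plasmid at 1:0.5. Test compound added 4 h post-transfection, media harvested at 24 h and 0.45-μm filtered. Virion proteins run on SDS-PAGE and blotted with anti-p24 to detect p24, p55 and p160. p160/(p24+p55) ratio taken by scanning densitometry. Indinavir served as protease-inhibitor control.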"}
{"smiles": "CC(C)(C)NC(=O)[C@@H]1CN(Cc2cccnc2)CCN1C[C@@H](O)C[C@@H](Cc1ccccc1)C(=O)N[C@H]1c2ccccc2C[C@H]1O", "note": "[Indinavir, indinavir]", "values": [{"measurement": "effect on p160 on virion blot (in words)", "value": "No buildup of p160 was observed"}]}
